Measured values: ChEMBL document CHEMBL1147905, “Novel thyroid hormone receptor antagonists with an N-alkylated diphenylamine skeleton” (Bioorg Med Chem, 2007)
Activity calls are given as the source filed them. The rule behind the calls is not given here.

Tests used:
Assay type in all cases: functional, cell-based
Conditions in all cases: COS-1
[1] = target: T1, Thyroid hormone receptor alpha (Homo sapiens) (UniProt P10827); experiment: Agonist activity at human thyroid hormone receptor alpha-1 expressed in COS1 cells by transactivation assay after 40 hrs
T1 sequence (whole entry): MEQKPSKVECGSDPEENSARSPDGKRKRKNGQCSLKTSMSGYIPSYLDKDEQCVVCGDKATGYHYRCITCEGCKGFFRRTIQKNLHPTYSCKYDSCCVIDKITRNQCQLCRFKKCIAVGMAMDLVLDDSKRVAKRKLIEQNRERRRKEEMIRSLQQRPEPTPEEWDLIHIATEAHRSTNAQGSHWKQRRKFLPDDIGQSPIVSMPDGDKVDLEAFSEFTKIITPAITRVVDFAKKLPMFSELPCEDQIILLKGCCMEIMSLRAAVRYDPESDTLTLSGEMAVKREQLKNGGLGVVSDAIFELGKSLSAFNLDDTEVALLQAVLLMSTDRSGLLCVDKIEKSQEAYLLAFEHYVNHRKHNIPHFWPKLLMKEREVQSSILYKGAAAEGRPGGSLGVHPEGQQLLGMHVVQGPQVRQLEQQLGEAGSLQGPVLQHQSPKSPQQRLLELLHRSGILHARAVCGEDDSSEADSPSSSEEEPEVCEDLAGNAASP
Outline: (§1)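 COS-1 cells were seeded at 8 × 10⁴ per well in 5% FBS/DMEM and grown overnight at 37 °C, 5% CO₂. In serum-free DMEM with Lipofectamine 2000 they were transfected with pCMX-hTRα1 (α1) or pCDNA-hTRβ1 (β1) (100 ng), (TREpal)₃-TKLUC reporter (200 ng) and pCMVβ reference. After 4–5 h, charcoal-dextran FBS medium and compounds (final 0.5% EtOH) were added for 40 h. Read-out was luciferase normalised to β-galactosidase.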

[2] = target: T2, Thyroid hormone receptor beta (Homo sapiens) (UniProt P10828); experiment: Agonist activity at human thyroid hormone receptor beta-1 expressed in COS1 cells by transactivation assay after 40 hrs; outline: as §1
T2 sequence (whole entry): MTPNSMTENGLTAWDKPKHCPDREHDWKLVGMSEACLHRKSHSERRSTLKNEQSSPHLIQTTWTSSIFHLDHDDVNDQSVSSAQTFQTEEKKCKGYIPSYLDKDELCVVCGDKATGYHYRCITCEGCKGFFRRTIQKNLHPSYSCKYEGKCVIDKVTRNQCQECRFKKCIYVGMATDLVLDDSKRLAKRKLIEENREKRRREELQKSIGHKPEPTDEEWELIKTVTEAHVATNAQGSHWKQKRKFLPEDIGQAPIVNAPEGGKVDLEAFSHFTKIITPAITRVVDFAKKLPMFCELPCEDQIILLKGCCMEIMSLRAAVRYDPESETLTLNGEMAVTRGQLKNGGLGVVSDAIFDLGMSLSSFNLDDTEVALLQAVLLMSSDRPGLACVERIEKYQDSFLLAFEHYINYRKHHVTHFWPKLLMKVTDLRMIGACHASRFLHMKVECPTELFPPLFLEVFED

[3] = target: T1, Thyroid hormone receptor alpha (Homo sapiens); experiment: Antagonist activity at human thyroid hormone receptor alpha-1 expressed in COS1 cells by transactivation assay after 40 hrs
Outline: (§2)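 Same COS-1 transfection (pCMX-hTRα1 or pCDNA-hTRβ1 with (TREpal)₃-TKLUC and pCMVβ) and 40 h treatment in charcoal-dextran FBS medium, 0.5% EtOH final. Compounds were added alongside 3 × 10⁻⁹ M T₃. Luciferase was normalised to β-galactosidase and expressed as percent of the T₃-alone value (100%). Means ± SD, n = 3.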

[4] = target: T2, Thyroid hormone receptor beta (Homo sapiens); experiment: Antagonist activity at human thyroid hormone receptor beta-1 expressed in COS1 cells by transactivation assay after 40 hrs; outline: as §2

Row | SMILES | Activity [1] | Activity [2] | Activity [3] | Activity [4]
1 | CC(C)=CCN(c1ccc(O)c(C(C)C)c1)c1c(C)cc(CC2SC(=O)NC2=O)cc1C (stereo not drawn) | inactive | inactive | Active | Active
2 | Cc1cc(CC2SC(=O)NC2=O)cc(C)c1N(CC1CCCCC1)c1ccc(O)c(C(C)C)c1 (stereo not drawn) | inactive | inactive | Active | Active
3 | Cc1cc(CC2SC(=O)NC2=O)cc(C)c1N(Cc1ccccc1)c1ccc(O)c(C(C)C)c1 (stereo not drawn) | inactive | inactive | Active | Active
4 | Cc1cc(CC2SC(=O)NC2=O)cc(C)c1N(C)c1ccc(O)c(C(C)C)c1 (stereo not drawn) | Active | Active | inactive | inactive
5 | CCCCCCN(c1ccc(O)c(C(C)C)c1)c1c(C)cc(CC2SC(=O)NC2=O)cc1C (stereo not drawn) | inactive | inactive | Active | Active
6 | Cc1cc(CC2SC(=O)NC2=O)cc(C)c1N(CC(C)C)c1ccc(O)c(C(C)C)c1 (stereo not drawn) | inactive | inactive | Active | Active
7 | Cc1cc(CC2SC(=O)NC2=O)cc(C)c1N(CC1CC1)c1ccc(O)c(C(C)C)c1 (stereo not drawn) | inactive | inactive | Active | Active
